Source: PubChem
TRPC6 inhibitor = mouse TRPC6 channel inhibitors, primary screen, cell-based, HEK293, membrane potential dye; Short transient receptor potential channel 6 (Mus musculus), Q61143; ACh-evoked depolarization; stronger effect = lower value; B-score at 10 µM; 1.1% of 310,000 active;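 active = B-score under library mean minus 3 SD, initial fluorescence not abnormally high, positive integrated signal ratio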;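 note: B-score derived from integrated fluorescence ratio over the kinetic read; more negative B-score means stronger inhibition of depolarization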
TRPC6 act = mouse TRPC6 channel activators, primary screen, cell-based, HEK293, membrane potential dye. HEK293-TRPC6 membrane potential dye fluorescence; stronger effect = higher value. B-score at 10 µM. 0.13% of 310,000 active. AID 2550, 2010;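 active = B-score of the integrated fluorescence ratio above library mean plus 3 SD, and starting fluorescence ratio within library mean plus 5 SD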;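 note: higher score means more depolarization so channel activation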
TRPC4 inh = inhibitors of mouse TRPC4 channel, primary screen, Fluo4 calcium, HEK293 TRPC4beta/mu-opioid cells | DAMGO-evoked Fluo4 calcium flux; stronger effect = lower value | B-score at 10 µM | 0.39% of 300,000 active;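 active = B-score over 3 SD under the library average, no early fluorescence shift, positive overall ratio signal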
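Assay system: HEK293 cells with stable TRPC4beta plus mu-opioid receptor expression; Probe or stimulus: DAMGO in two steps, submaximal then maximal; Dosing: single-point compound dosing; Measured by: Fluo4 calcium-dye fluorescence, kinetic read; Read-out basis: B score from integrated Fluo4 fluorescence ratio.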
TRPC4 potent = positive allosteric modulators of TRPC4, primary screen, cell-based, mouse TRPC4beta, HEK293 mu-opioid, Fluo-4 calcium; Short transient receptor potential channel 4 (Mus musculus), Q9QUQ5; AID 2227, 2009; B-score at 10 µM; 0.42% of 310,000 active; DAMGO EC20, Fluo-4 Ca2+ flux; stronger effect = higher value;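 active = B-score of calcium response area above 5 SD of library B-scores, with initial fluorescence ratio within 5 SD of library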;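 note: B-score of integrated fluorescence ratio over time as area under calcium response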
TRPC4 act = activators of mouse TRPC4 channel, primary screen, Fluo4 calcium, HEK293 TRPC4beta/mu-opioid cells; Short transient receptor potential channel 4 (Mus musculus), Q9QUQ5; Fluo4 calcium fluorescence; stronger effect = higher value; B-score at 10 µM; 0.49% of 310,000 active; AID 2237, 2010;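 active = B-score above 5 SD of library B-scores, and initial fluorescence ratio not above library mean plus 5 SD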;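 note: positive B-score marks a calcium rise read as TRPC4 activation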
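Test system: HEK293 cells stably co-expressing mouse TRPC4beta and mu-opioid receptor | Schedule: Fluo4 dye loading 45 min at room temperature, 110 s recording | Measured by: Kinetic Fluo4 calcium fluorescence, 5 s baseline at 1 Hz | Evaluation: B score of integrated ratio | Controls: Buffer (low) and maximal DAMGO (high)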
TRPC4 sel inh 2 = mouse TRPC4 off-target activity of TRPC6 inhibitors, second screen; shares compounds with TRPC6 inhibitor; AID 2776; 42% of 920 active; HEK293 TRPC4/MOR, membrane potential dye fluorescence; channel activated by saturating DAMGO dose; inhibition, % at 10 µM;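 active = compounds whose fluorescence signal differed from control wells by over 3 SD, either direction, in both duplicate plates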
TRPC4 spec = mouse TRPC4 modulation by TRPC6 hits, confirmation, selectivity assay for TRPC6 inhibitor project, cell-based, HEK293 TRPC4/mu-opioid, membrane potential dye. shares compounds with TRPC6 inhibitor. membrane potential fluorescence. activity change, negative = inhibition, % at 10 µM. 61% of 920 active. AID 2777, 2010;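 active = rise or fall in signal beyond 3 SD of buffer-only wells in both replicate plates, either sign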;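 note: integrated kinetic ratio of fluorescence range over baseline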
HEK293 MPD ctr 2-1 = nonspecific membrane potential effects, parental HEK293, confirmation, counter-screen for TRPC6 inhibitor project, cell-based, second counter screen; shares compounds with TRPC6 inhibitor; parental HEK293 membrane potential dye fluorescence; maximal acetylcholine challenge after compound addition; signal change vs control, % at 10 µM; 31% of 920 active;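 active = membrane potential signal moving either way by over 3 SD of the maximum-effect control, in both duplicate plates, meaning non-specific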
HEK293 MPD ctr-1 = membrane potential modulation in parental HEK293, confirmation, counter-screen for TRPC6 inhibitor project, cell-based | shares compounds with TRPC6 inhibitor | parental HEK293 membrane potential dye fluorescence | membrane potential signal change, % at 10 µM | 60% of 920 active;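 active = membrane potential signal shifting up or down by more than 3 SD of buffer-only wells, on both duplicate plates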
HEK293 MPD ctr-2 = parental HEK293 membrane potential modulation, confirmation, counter-screen for TRPC6 modulator project, cell-based. membrane potential dye fluorescence. 51% of 2,400 active. membrane potential signal change, % at 10 µM. AID 488924, 2010. shares compounds with TRPC6 inhibitor;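 active = membrane potential signal moves up or down beyond 5 SD from buffer-only wells, on both duplicate plates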
HEK293 MPD ctr 2-2 = second check of TRPC6 modulator effects in parental HEK293 cells; AID 488926; membrane potential dye fluorescence; after compound, maximal acetylcholine stimulation; shares compounds with TRPC6 inhibitor; 14% of 2,400 active; inhibition, % at 10 µM;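 active = membrane potential signal drops by more than 5 SD from the mean control signal, in both duplicate plates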;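 note: plate controls were acetylcholine ECmax control wells for no effect and buffer only wells for full effect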
TRPC4/MOR mod = TRPC4 modulation by TRPC6 hit compounds, confirmation, selectivity assay for TRPC6 modulator project, cell-based, HEK293 TRPC4/mu-opioid, membrane potential dye, mouse; shares compounds with TRPC6 inhibitor; membrane potential fluorescence; percent change from control (negative = decrease, positive = increase), % at 10 µM; 69% of 2,400 active; AID 488927, 2010;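 active = membrane potential signal moved up or down beyond 5 SD of buffer control wells, in both duplicate plates, actives on both sides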;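 note: plate controls were assay buffer wells for no effect and DAMGO maximal-effect wells for full effect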
TRPC4 ctr inh 2 = mouse TRPC4 off-target activity of TRPC6 modulators, second screen | shares compounds with TRPC6 inhibitor | HEK293 TRPC4/mu-opioid, membrane potential dye fluorescence; stimulated with maximal-effect DAMGO | inhibition, % at 10 µM | 55% of 2,400 active;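 active = drop in membrane potential signal beyond 5 SD of the control wells in both duplicate plates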;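 note: TRPC4 counter screen for TRPC6 hits run under conditions tuned for TRPC6 not TRPC4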
TRPC6 inh conf = mouse TRPC6 channel inhibitors, confirmation, HEK293 cells, membrane potential dye, duplicate | 43% of 3,300 active | shares compounds with TRPC6 inhibitor | inhibition, % at 10 µM | ACh-evoked depolarization;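 active = fluorescence ratio falls more than 5 SD below the full-stimulation control mean, in both duplicate runs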;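 note: integrated fluorescence ratio of peak minus minimum over baseline after agonist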
TRPC6 act conf = mouse TRPC6 channel activators, confirmation, HEK293 cells, membrane potential dye, duplicate; shares compounds with TRPC6 inhibitor; HEK293-TRPC6 membrane potential dye fluorescence, FDSS; activation, % at 10 µM; 11% of 2,800 active;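 active = ratio signal rise beyond 5 SD above unstimulated control wells' mean, seen in both duplicate runs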;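 note: plate controls were buffer EC0 wells for no effect and acetylcholine ECmax response for full effect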
* = called active by the depositor; i = inactive; . = no result given. The list is not random: actives were taken first. Their share in the collection is about 2.3%.

SMILES	TRPC6 inhibitor	TRPC6 act	TRPC4 inh	TRPC4 potent	TRPC4 act	HEK293 MPD ctr-2	HEK293 MPD ctr 2-2	TRPC4/MOR mod	TRPC4 ctr inh 2	TRPC6 inh conf	TRPC6 act conf	others
CCOC(=O)N1CCN(C(=O)CSC2=NS(=O)(=O)c3ccccc3N2)CC1	i	i	i	i	i	.	.	.	.	.	.
COc1c(S(=O)(=O)NCCCn2ccnc2)ccc(Cl)c1Cl	i	i	i	i	i	.	.	.	.	.	.
CN(CCO)c1c2c(nc3cc(-c4cccc(F)c4)nn13)CCCC2	i	i	i	i	i	.	.	.	.	.	.
CCCCCN(C(=O)CN1CCC(Cc2ccccc2)CC1)c1c(N)n(CCCC)c(=O)[nH]c1=O	i	i	i	i	i	.	.	.	.	.	.
CN(C)C(=O)N1CCCC(C(=O)NCc2ccccc2Cl)C1 (stereo not given)	-5.3*	i	i	i	i	i	i	i	i	i	i
CCOC(=O)c1cc2c(=O)n3ccccc3nc2n(CC(C)C)c1=NC(=O)c1ccco1	i	i	i	i	i	.	.	.	.	.	.
C/C(=N\Nc1ncnc2sc(C)c(C)c12)c1ccccn1	i	17*	i	15*	i	316%*	i	50%*	i	i	75%*
Cn1c(=O)c2c(nc(SCCN3CCCCC3)n2Cc2ccccc2)n(C)c1=O	-9.2*	i	i	33*	i	.	.	.	.	i	i	TRPC4 sel inh 2=42%*;TRPC4 spec=22%*;HEK293 MPD ctr 2-1=i;HEK293 MPD ctr-1=-392%*
